In ChEMBL document CHEMBL1914339, “Design, synthesis and biological evaluation of pyridine acyl sulfonamide derivatives as novel COX-2 inhibitors” (Bioorg Med Chem, 2011):
The source made the active and inactive calls. The calls are words filed in the database; no cut-off is given here.

Experiments:
MCF7 = test: Antiproliferative activity against human MCF7 cells after 48 hrs by MTT colorimetric assay; format: functional, cell-based; conditions: MCF7, 48 h
Summary of the method: (§1)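 Cells seeded at 2 × 10⁴ cells/ml and grown 24 h, then exposed in exponential growth to final compound concentrations of 0.1 to 100 for 48 h. Survival read by MTT (0.5 mg/mL in DMEM, 4 h) with absorbance at 570 nm. Three replicate wells per concentration; each assay run at least three times.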

B16-F10 = test: Antiproliferative activity against mouse B16F10 cells after 48 hrs by MTT colorimetric assay; format: functional, cell-based; conditions: B16-F10, 48 h; summary of the method: as §1
RAW264.7 [1] = test: Antiinflammatory activity in mouse RAW264.7 cells assessed as inhibition of LPS-induced PGE2 production; format: functional, cell-based
HepG2 = test: Antiproliferative activity against human HepG2 cells after 48 hrs by MTT colorimetric assay; format: functional, cell-based; conditions: HepG2, 48 h; summary of the method: as §1
[2] = target: Prostaglandin G/H synthase 2 (Mus musculus) (UniProt Q05769)
[3] = target: Prostaglandin G/H synthase 1 (Mus musculus) (UniProt P22437)
RAW264.7 [4] = test: Inhibition of LPS-induced COX2 expression in mouse RAW264.7 cells at 0.75 to 1.5 uM treated 15 mins before LPS challenge measured after 18 hrs by Western blotting; format: functional, cell-based
Summary of the method: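 RAW 264.7 cells (5 × 10⁵) were plated for 24 h, then pretreated with compound for 15 min before LPS stimulation for 18 h. Cells were lysed in lysis buffer and COX-2 protein was detected by Western immunoblot.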

Sequence of Prostaglandin G/H synthase 1 (Mus musculus) (P22437 whole entry, looked up): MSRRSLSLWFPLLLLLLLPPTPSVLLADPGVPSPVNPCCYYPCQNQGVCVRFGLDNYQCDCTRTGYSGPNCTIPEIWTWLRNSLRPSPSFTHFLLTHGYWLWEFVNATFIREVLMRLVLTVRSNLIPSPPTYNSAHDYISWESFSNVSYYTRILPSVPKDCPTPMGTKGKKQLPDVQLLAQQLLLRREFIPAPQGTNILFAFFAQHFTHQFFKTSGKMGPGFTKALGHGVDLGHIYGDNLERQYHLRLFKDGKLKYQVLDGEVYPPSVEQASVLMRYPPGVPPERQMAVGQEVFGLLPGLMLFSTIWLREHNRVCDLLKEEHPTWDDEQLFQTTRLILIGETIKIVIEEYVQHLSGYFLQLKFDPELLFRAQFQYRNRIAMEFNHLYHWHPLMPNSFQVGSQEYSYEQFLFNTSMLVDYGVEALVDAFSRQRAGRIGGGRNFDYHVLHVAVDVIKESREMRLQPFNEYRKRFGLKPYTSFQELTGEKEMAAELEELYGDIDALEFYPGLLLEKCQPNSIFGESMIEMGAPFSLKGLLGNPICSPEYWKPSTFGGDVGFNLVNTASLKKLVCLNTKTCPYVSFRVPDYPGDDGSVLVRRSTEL
Sequence of Prostaglandin G/H synthase 2 (Mus musculus) (Q05769 whole entry, looked up): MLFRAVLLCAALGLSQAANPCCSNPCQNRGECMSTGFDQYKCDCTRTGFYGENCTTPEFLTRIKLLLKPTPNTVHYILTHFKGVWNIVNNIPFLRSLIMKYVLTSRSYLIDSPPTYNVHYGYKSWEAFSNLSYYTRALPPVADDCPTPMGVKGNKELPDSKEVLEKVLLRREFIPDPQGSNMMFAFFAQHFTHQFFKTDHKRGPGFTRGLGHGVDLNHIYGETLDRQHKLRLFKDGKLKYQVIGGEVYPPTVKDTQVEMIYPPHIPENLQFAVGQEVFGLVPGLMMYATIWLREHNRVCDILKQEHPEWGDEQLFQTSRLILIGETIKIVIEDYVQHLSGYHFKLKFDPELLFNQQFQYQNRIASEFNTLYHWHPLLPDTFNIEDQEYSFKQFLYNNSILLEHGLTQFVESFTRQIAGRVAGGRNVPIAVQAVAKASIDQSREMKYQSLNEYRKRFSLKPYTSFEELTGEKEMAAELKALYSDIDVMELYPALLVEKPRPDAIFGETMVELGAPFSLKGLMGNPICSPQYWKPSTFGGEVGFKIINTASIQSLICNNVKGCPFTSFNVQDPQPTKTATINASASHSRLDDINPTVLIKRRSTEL

| SMILES | IC50 (MCF7) [µM] | IC50 (B16-F10) [µM] | IC50 (RAW264.7 [1]) [µM] | IC50 (HepG2) [µM] | IC50 [2] [µM] | IC50 [3] [µM] | inhibition (RAW264.7 [4]) |
| --- | --- | --- | --- | --- | --- | --- | --- |
| Cc1ccc(S(=O)(=O)NC(=O)c2cncc(C(=O)NS(=O)(=O)c3ccc(C)cc3)c2)cc1 | 10.8 | 9.2 | 2.2 | 10 | 8.5 | > 50 | – |
| Cc1ccc(S(=O)(=O)NC(=O)c2cccnc2)cc1 | 15.5 | 18.5 | 8.8 | 12.3 | 18.2 | > 50 | – |
| Cc1ccc(S(=O)(=O)NC(=O)c2ccccn2)cc1 | 11.8 | 16.7 | 5.9 | 12.1 | 8 | > 50 | – |
| O=C(NS(=O)(=O)c1ccc(F)cc1)c1ccccn1 | 11 | 10.9 | 3.3 | 8.5 | 6.3 | 43.8 | – |
| O=C(NS(=O)(=O)c1ccc(F)cc1)c1cccnc1 | 10.6 | 13.8 | 8.6 | 9 | 11.7 | > 50 | – |
| Cc1ccc(-c2cc(C(F)(F)F)nn2-c2ccc(S(N)(=O)=O)cc2)cc1 [CELECOXIB] | 40.8 | 85.6 | 0.1 | 95.5 | – | – | – |
| O=C(NS(=O)(=O)c1ccc(Cl)cc1)c1ccncc1 | 10.1 | 12.4 | 8.9 | 7.9 | 12.6 | 41.2 | – |
| O=C(NS(=O)(=O)c1ccc(F)cc1)c1ccncc1 | 13.9 | 13.8 | 9.2 | 12.4 | 12.1 | > 50 | – |
| O=C(NS(=O)(=O)c1ccc(Cl)cc1)c1cccnc1 | 10.1 | 11.9 | 3.2 | 8.6 | 6.6 | 35.8 | – |
| O=C(NS(=O)(=O)c1ccc(Cl)cc1)c1ccccn1 | 9.8 | 9.4 | 2.8 | 8.1 | 6 | 39.7 | – |
| Cc1ccc(S(=O)(=O)NC(=O)c2ccncc2)cc1 | 14.1 | 16.2 | 9.8 | 20.2 | 19.4 | > 50 | – |
| O=C(NS(=O)(=O)c1ccccc1)c1cncc(C(=O)NS(=O)(=O)c2ccccc2)c1 | 10.6 | 11.3 | 2.6 | 9.2 | 7.9 | 36.9 | – |
| O=C(NS(=O)(=O)c1ccccc1)c1ccccn1 | 10.6 | 14.2 | 4.5 | 9.9 | 8.8 | > 50 | – |
| O=C(NS(=O)(=O)c1ccccc1)c1cccnc1 | 11.5 | 14.5 | 9.5 | 10.4 | 15.8 | > 50 | – |

Stronger by IC50 (MCF7), values ahead:

| IC50 (MCF7) [µM] | IC50 (B16-F10) [µM] | IC50 (RAW264.7 [1]) [µM] | IC50 (HepG2) [µM] | IC50 [2] [µM] | IC50 [3] [µM] | SMILES | inhibition (RAW264.7 [4]) |
| --- | --- | --- | --- | --- | --- | --- | --- |
| 4.2 | 6.2 | 0.87 | 3.8 | 1.9 | 41.5 | O=C(NS(=O)(=O)c1ccc(Cl)cc1)c1cccc(C(=O)NS(=O)(=O)c2ccc(Cl)cc2)n1 | – |
| 9.3 | 10.7 | 1.6 | 5.3 | 3.7 | 35.8 | O=C(NS(=O)(=O)c1ccccc1)c1cccc(C(=O)NS(=O)(=O)c2ccccc2)n1 | – |
| 4.6 | 10 | 1.1 | 3.7 | 2.6 | 40.3 | O=C(NS(=O)(=O)c1ccc(F)cc1)c1cccc(C(=O)NS(=O)(=O)c2ccc(F)cc2)n1 | – |
| 1.8 | 2.8 | 0.15 | 1.2 | 0.8 | 35.6 | O=C(NS(=O)(=O)c1ccc(Br)cc1)c1cccc(C(=O)NS(=O)(=O)c2ccc(Br)cc2)n1 | Active |
| 4.1 | 7.2 | 1.2 | 3.3 | 2.8 | 42.5 | O=C(NS(=O)(=O)c1ccc(Br)cc1)c1cncc(C(=O)NS(=O)(=O)c2ccc(Br)cc2)c1 | – |
| 8.7 | 8.8 | 5.5 | 6.3 | 7.8 | 38 | O=C(NS(=O)(=O)c1ccc(Br)cc1)c1ccncc1 | – |
| 6.2 | 12.2 | 2.1 | 4.2 | 5.6 | 39.8 | Cc1ccc(S(=O)(=O)NC(=O)c2cccc(C(=O)NS(=O)(=O)c3ccc(C)cc3)n2)cc1 | – |
| 7.9 | 8.8 | 1.9 | 6.2 | 5.6 | 40.2 | O=C(NS(=O)(=O)c1ccc(F)cc1)c1cncc(C(=O)NS(=O)(=O)c2ccc(F)cc2)c1 | – |
| 6.8 | 8.5 | 1.9 | 5 | 3.6 | > 50 | O=C(NS(=O)(=O)c1ccc(Br)cc1)c1ccccn1 | – |
| 8.3 | 9.7 | 2.8 | 6.7 | 4.9 | 40.5 | O=C(NS(=O)(=O)c1ccc(Br)cc1)c1cccnc1 | – |
